KCNK9 block: human KCNK9 channel inhibition; AID 488922; HEK293 KCNK9, FluxOR thallium flux fluorescence; hits give low values; B-score at 10 µM; 310,000 compounds, 1.2% hits;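 active = ratio B-score over 3 SD below the library mean, with starting fluorescence within 5 SD of its mean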;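 also: negative B-score means less thallium flux so channel inhibition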
Target sequence (Q9NPC2 whole entry, looked up): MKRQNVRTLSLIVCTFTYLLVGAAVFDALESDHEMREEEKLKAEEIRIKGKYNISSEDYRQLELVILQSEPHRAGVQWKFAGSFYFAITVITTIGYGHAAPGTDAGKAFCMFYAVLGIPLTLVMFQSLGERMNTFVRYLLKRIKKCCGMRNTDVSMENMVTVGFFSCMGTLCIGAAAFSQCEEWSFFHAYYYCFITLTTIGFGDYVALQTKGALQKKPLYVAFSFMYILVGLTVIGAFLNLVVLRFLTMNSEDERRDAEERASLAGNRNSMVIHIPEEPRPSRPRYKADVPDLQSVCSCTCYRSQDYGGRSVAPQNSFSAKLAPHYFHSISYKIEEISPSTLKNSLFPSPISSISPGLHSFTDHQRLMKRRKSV
Kir21 inh: blocks the mouse Kir2.1 inward-rectifier potassium channel; AID 1672; 310,000 compounds, 0.85% hits; HEK293-Kir2.1, FluxOR thallium flux fluorescence; hits give low values; B-score at 10 µM;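 active = fluorescence ratio B-score at or below minus 3 SD of library scores, with starting-brightness B-score within 2 SD, cut at about -4.2 in these data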;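 also: channel flux triggered by added potassium and thallium sulfate stimulus; B-score of peak minus minimum fluorescence over baseline after thallium stimulus; more negative B-score means stronger Kir2.1 block with less thallium influx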
hERG protect: shields human hERG channel from block by proarrhythmic agents | Q12809 | CHO-hERG, FluxOR thallium flux, dofetilide IC70 present | activation (rescue from dofetilide block), less the hit threshold, % at 10 µM | 310,000 compounds, 0.51% hits;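 active = activation above the mean of controls blocked by dofetilide plus 5 SD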;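 also: thallium influx through hERG after potassium depolarization seen as dye fluorescence rise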
KCNQ1 act: potentiators or activators of human KCNQ1 potassium channel; CHO-K1 KCNQ1, thallium flux FluxOR fluorescence; hits give high values; B-score at 10 µM; 310,000 compounds, 0.35% hits;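 active = fluorescence ratio B-score, a plate-corrected score, at least three library SD, with initial intensity B-score within 5 SD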
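System: Stable KCNQ1 CHO-K1 line | Incubation: 90 min dye loading and 20 min compound exposure, both at room temperature | Measure: Ratio B score | Medium: Assay buffer for compound exposure, DMSO matched across wells | Compound dosing: Single-concentration screen | Probe or stimulus: K+/Tl+ depolarizing stimulus | Measured by: Kinetic FluxOR fluorescence, 10 s baseline plus 110 s post-stimulus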
KCNQ1 inh: blocks the human KCNQ1 potassium channel. P51787. CHO-K1 KCNQ1, FluxOR thallium flux fluorescence; hits give high values. B-score at 10 µM. 310,000 compounds, 1.3% hits. AID 2642;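 active = compounds whose thallium flux B-score, printed positive for inhibition, exceeds three library SD while starting fluorescence stays within three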;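 also: channel opened by potassium depolarization with thallium stimulus after 20 min compound exposure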
KCNK3 block: human KCNK3 channel inhibition, primary screen; O14649; CHO-KCNK3 thallium flux, FluxOR fluorescence; hits give low values; B-score at 10 µM; 340,000 compounds, 0.84% hits; AID 602410;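 active = B-score under library mean minus 4 SD, starting fluorescence ratio at most library mean plus 5 SD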;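 also: more negative B-score means stronger inhibition of thallium flux through KCNK3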
KCNK9 block conf: confirmation of human KCNK9 potassium channel inhibitors; shares compounds with KCNK9 block; HEK293 KCNK9 cells, FluxOR thallium flux fluorescence; inhibition, % at 10 µM; 4,900 compounds, 43% hits; AID 492992;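 active = thallium signal inhibited by more than 5 SD of the compound-free buffer control wells, on both duplicate plates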;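 also: 0% = assay buffer control wells without compound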
Kir2-1 spec: mouse Kir2.1 off-target activity of KCNK9 modulators. shares compounds with KCNK9 block. Kir2.1 cells, FluxOR thallium flux fluorescence. inhibition, % at 10 µM. 4,900 compounds, 4% hits;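 active = thallium signal drop more than 5 SD beyond the mean of the no-compound control wells, seen in both duplicate plates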;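 also: signal is fluorescence rise after thallium addition divided by baseline fluorescence; plate controls were assay buffer only for no effect and full block by chlorpromazine control for full effect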
HEK293 Tl ctr: second check of KCNK9 modulator effects in non-induced HEK293 cells | shares compounds with KCNK9 block | FluxOR thallium flux | inhibition, % at 10 µM | 4,900 compounds, 40% hits;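 active = thallium signal drop beyond 5 SD of the untreated control mean, on both duplicate plates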;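 also: plate controls were buffer only IC0 wells for no effect and SID17386958 at its maximal inhibitory level for full effect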
KCNK3 confirm: confirmation of human KCNK3 two-pore domain potassium channel inhibitors | shares compounds with KCNK3 block | CHO-KCNK3 thallium flux, FluxOR fluorescence; 0% buffer, 100% carvedilol maximal block | ratio percent of control, % at 10 µM | 2,400 compounds, 99% hits | AID 651638;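 active = ratio percent of control, averaged over triplicates, above buffer control mean plus 5 SD, cut at about 64% in these data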;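 also: ratio is the fluorescence rise from min to max over baseline after thallium stimulus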
KCNK3 noninduced: KCNK3 inhibitor counter-screen hit in non-induced cells | 2,400 compounds, 40% hits | AID 651747 | shares compounds with KCNK3 block | non-induced KCNK3 parental cells, FluxOR thallium flux; hits give low values | thallium flux ratio (lower = more inhibition) at 10 µM;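 active = thallium flux ratio, averaged over three wells, more than 5 SD below the buffer control mean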;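 also: host cells are CHO cells without KCNK3 induction; ratio is peak minus trough fluorescence over baseline then normalized to buffer controls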
An asterisk follows results filed as active; i = inactive; x = no result shown. Hits are enriched below; roughly 3.8% of the tested compounds scored in any of these assays.

SMILES | KCNK9 block | Kir21 inh | hERG protect | KCNQ1 act | KCNQ1 inh | KCNK3 block | KCNK9 block conf | Kir2-1 spec | HEK293 Tl ctr | KCNK3 confirm | KCNK3 noninduced
Cc1ccc2[nH]c(C(=O)N3CCC(C(N)=O)CC3)cc2c1 | i | 1.8 | -4 | i | i | i | x | x | x | x | x
COC(=O)C(NC(=O)c1ccccc1C)(Nc1ncc(S(=O)(=O)c2ccc([N+](=O)[O-])cc2)s1)C(F)(F)F (centres undefined) | i | 0.34 | -12 | i | i | i | i | i | i | x | x
CCOc1ccccc1NC(=O)c1cccc2c1C(=O)N(C1CCCCC1)C2 | -9.1* | 2.1 | -9 | i | i | -11* | 38%* | i | 33%* | 100* | i
CC12CCC(=O)N1C(C(=O)N1CCN(c3ccc(C(F)(F)F)cc3[N+](=O)[O-])CC1)CS2 (centres undefined) | i | 0.74 | -13 | i | i | i | x | x | x | x | x
Clc1ncnc2c1oc1ccccc12 | i | 1.5 | -18 | i | i | i | x | x | x | x | x
CC(CN(C)Cc1ccccc1)OC(=O)c1ccccc1F (centres undefined) | i | 0.2 | -12 | i | i | i | x | x | x | x | x
COc1ccc(C(C)=O)cc1COC(=O)c1cc2ccccc2cc1O | -15* | 2.2 | -9 | i | i | -13* | 32%* | i | 29%* | 109* | i
S=c1[nH]nc(CNc2cccc(Cl)c2)o1 | i | -0.74 | -9 | i | i | i | x | x | x | x | x
CCOC(=O)c1c(NC(=O)Cn2nc(C(F)F)cc2C(F)F)sc(C)c1C | -10* | -2.6 | -8 | i | i | -13* | 57%* | i | 46%* | 107* | i
Cc1ccc(S(=O)(=O)N(CC(=O)N/N=C/c2ccccc2C(=O)O)c2cc(Cl)cc(Cl)c2)cc1 | i | 0.17 | -5 | i | i | i | x | x | x | x | x
CSc1nc(Oc2ccc3ccccc3c2)c2sccc2n1 | -10* | 1.2 | -5 | i | i | -9* | 41%* | i | 32%* | 98* | i
Cc1cccc(NC(=O)CSCC(=O)N(C)Cc2c(F)cccc2Cl)c1 | i | -2.4 | -12 | i | i | i | i | i | i | x | x
COc1ccc(/C=N\NC(=O)c2ccccc2F)cc1COc1ccc(F)cc1F | i | 1.1 | -10 | i | i | i | x | x | x | x | x
Cc1ccc(-c2ccc(C(=O)Nc3cccc(F)c3)o2)c2ccccc12 | i | 1.5 | -17 | i | i | i | i | i | i | x | x
O=C(NCCCc1ccccc1)c1cccc(NC(=O)C2CCCCC2)c1 | x | x | x | x | x | i | x | x | x | x | x
CC(Oc1ccc(-c2ccccc2)c(F)c1)c1ccn(S(=O)(=O)c2ccc(F)cc2)n1 (centres undefined) | -10* | -0.19 | -14 | i | i | -12* | 57%* | i | 42%* | 106* | i
C/C(=N\Nc1nc(N2CCOCC2)nc(N2CCOCC2)n1)c1cccs1 | i | -0.41 | -8 | i | i | i | x | x | x | x | x
Cc1nn(Cc2ccc(C(=O)Nc3nc4c(C)cccc4s3)o2)c(C)c1Br | -14* | -0.1 | -2 | i | i | -9.9* | 44%* | i | i | 88* | i
Cc1ccc2c(CN3CCN(Cc4ccccc4)CC3)cc(=O)oc2c1C | i | -0.38 | -7 | i | i | i | i | i | i | x | x
COc1cc(CN2CCN(c3ccc(C)cc3)CC2)cc([N+](=O)[O-])c1O | i | 0.08 | -13 | i | i | x | x | x | x | x | x
COc1nnc(-c2ccc(N3CCCCC3)c(NC(=O)C3CCCCC3)c2)c2ccccc12 | -15* | -0.4 | -15 | i | 12* | -11* | 52%* | i | i | 125* | 0.14*
Cc1cccc2cc(CN(Cc3cccs3)Cc3nnnn3Cc3ccccc3)c(=O)[nH]c12 | -13* | 0 | -3 | i | i | -11* | 29%* | i | 28%* | 88* | i
O=c1oc2ccccc2c(Nc2cc3ccccc3cc2O)c1[N+](=O)[O-] | i | -1.3 | -13 | i | i | i | i | i | i | x | x
COc1ccc(-c2ccc(SCC(=O)c3ccc(F)cc3)nn2)cc1OC | -15* | -0.66 | -19 | i | i | -9.8* | 64%* | i | i | 118* | i
Clc1ccc(CSc2nnc(-c3sccc3-n3cccc3)o2)cc1 | -14* | -2.5 | -18 | i | 6* | -9.2* | 50%* | i | i | 101* | i
SMILES | KCNK9 block | Kir21 inh | hERG protect | KCNQ1 act | KCNQ1 inh | KCNK3 block | KCNK9 block conf | Kir2-1 spec | HEK293 Tl ctr | KCNK3 confirm | KCNK3 noninduced
O=C(C1CC1)N(Cc1ccco1)c1nc(-c2ccccc2)cs1 | -12* | -1.3 | -10 | i | i | -9.6* | 30%* | i | 49%* | 109* | i
O=C(c1ccc(F)c(S(=O)(=O)N2CCOCC2)c1)N1CCc2ccccc21 | i | 1.9 | -6 | i | i | i | i | i | i | x | x
Oc1[nH]c2ccc(Br)cc2c1N=NC(=S)Nc1ccc(F)cc1 | i | 0.74 | -13 | i | i | i | x | x | x | x | x
CC(Oc1ccc(Cl)cc1Cl)c1nc(-c2ccc(NC(=O)c3ccco3)cc2)no1 (centres undefined) | -13* | 1.5 | -10 | i | i | -8.8* | 53%* | i | 34%* | 121* | 0.15*
O=C(C/C=N/OCc1ccccc1F)c1cnc(-c2ccc(Cl)cc2)s1 | i | 0.04 | -8 | i | i | i | i | i | i | x | x
CC(C)(C)c1ccc(CN2N=C(/C=C/c3ccccc3)CCC2=O)cc1 | i | 0.11 | -10 | i | i | i | i | i | i | x | x
CC1CCC(C(C)C)C(OC(=O)Cn2c(-c3ccc(Cl)cc3)[n+](C)c3ccccc32)C1 (centres undefined) | -12* | -15* | -36 | i | 10* | -11* | 66%* | 80%* | i | 119* | i
O=c1c(C/C=C/c2ccccc2)c(O)ccn1CCc1c[nH]c2ccccc12 | i | -2 | -9 | i | i | i | i | i | i | x | x

Screens: PubChem, Johns Hopkins Ion Channel Center
